Assay results as given in ChEMBL document CHEMBL3580559, “Antimalarial 5,6-Dihydro-α-pyrones from Cryptocarya rigidifolia: Related Bicyclic Tetrahydro-α-Pyrones Are Artifacts1” (J Nat Prod, 2015).

Experiments:
[1] = test system: Plasmodium falciparum; assay: Antimalarial activity against chloroquine/mefloquine-resistant Plasmodium falciparum Dd2 incubated for 72 hrs by SYBR green I-based fluorescence assay; format: functional, organism-based; details: Dd2, 72 h
In short: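 Parasite growth of P. falciparum Dd2 (chloroquine/mefloquine-resistant) measured after 72 h compound treatment with the SYBR green I-based fluorescence assay; artemisinin run as positive control; IC50 values reported.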

[2] = test system: A2780; assay: Antiproliferative activity against human A2780 cells assessed as inhibition of cell growth incubated for 2 days by alamar blue assay; format: cell-based; details: A2780, 48 h

Row | SMILES | IC50 [1] | IC50 [2]
1 | CCCCCCCCCCCCC[C@@H](O)C[C@H]1CC=CC(=O)O1 | 9.2 µM | > 10 µM
2 | CCCCCCCCCCCCCCC[C@@H](O)C[C@H](O)C[C@H]1CC=CC(=O)O1 | 5.8 µM | > 10 µM
3 | CCCCCC/C=C\CCCCCCC[C@@H](O)C[C@H]1CC=CC(=O)O1 | 5.5 µM | 8.6 µM
4 | CCCCCCCC/C=C\CCCCCCC[C@H](O)C[C@H]1CC=CC(=O)O1 | 7.4 µM | > 10 µM
5 | CCCCCCCC(O)CCCCCCC/C=C/[C@H](O)C[C@H]1CC=CC(=O)O1 (stereo partly drawn) | 9 µM | > 10 µM
6 | CCCCCCCC/C=C\CCCCCC(O)CC1C[C@H]2C[C@H](CC(=O)O2)O1 (stereo partly drawn) | 4 µM | > 10 µM
7 | CCCCCCCCCCC/C=C\CCCCCCCC1C[C@H]2C[C@H](CC(=O)O2)O1 (stereo partly drawn) | 6 µM | > 10 µM
8 | CCCCCCCCCCCCC(O)CC1C[C@H]2C[C@H](CC(=O)O2)O1 (stereo partly drawn) | > 10 µM | > 10 µM
9 | CCCCCCCCCCCCCCC[C@@H](O)C[C@H]1C[C@H]2C[C@H](CC(=O)O2)O1 | > 10 µM | > 10 µM
10 | CCCCCC/C=C\CCCCCCC[C@@H]1C[C@H]2C[C@H](CC(=O)O2)O1 | > 10 µM | > 10 µM
11 | CCCCCCCC(O)CCCCCCC/C=C/[C@H]1C[C@H]2C[C@H](CC(=O)O2)O1 (stereo partly drawn) | > 10 µM | > 10 µM
12 | C[C@@H]1CC[C@H]2[C@@H](C)C(=O)O[C@@H]3O[C@@]4(C)CC[C@@H]1[C@]32OO4 [ARTEMISININ] | 0.007 µM | 
